Laboratory results published in ChEMBL document CHEMBL1144484, “High selective leishmanicidal activity of 3-hydroxy-2-methylene-3-(4-bromophenyl)propanenitrile and analogous compounds” (Eur J Med Chem, 2007).

Legend:
Leishmania amazonensis [1] = test: Antileishmanial activity against GFP tagged Leishmania amazonensis Josefa amastigote infected mouse peritoneal macrophages at 50 uM after 72 hrs; assay type: functional
How it was run: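 GFP L. amazonensis (Josefa)-infected mouse peritoneal macrophages (10⁶ cells, 5 × 10⁶ promastigotes, 4 h at 37 °C), washed, exposed to compound for 72 h in 1% DMSO. Monolayer fluorescence measured. Percent inhibition scaled between untreated infected cells and uninfected macrophages. Vehicle control was 1% DMSO. Triplicate means with SD.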

Leishmania amazonensis [2] = test: Antileishmanial activity against GFP tagged Leishmania amazonensis Josefa promastigote at 50 uM; assay type: functional
How it was run: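 Triplicate wells of 10⁵ GFP-transfected promastigotes in DMEM with 5% serum and 1% DMSO, with compound, held 72 h at 27 °C. Fluorescence intensity read on a plate fluorometer. Results given as percent inhibition, mean of triplicates with SD.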

[3] = Cytotoxicity against mouse peritoneal macrophages assessed as LDH release at 50 uM after 48 hrs; assay type: cell-based; conditions: peritoneal macrophage cell
How it was run: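 Uninfected adherent mouse peritoneal macrophages exposed to compound for 48 h at 37 °C. LDH released into the medium measured with a commercial kit. 2% Triton X-100 set maximum release and 1% DMSO set minimum. Triplicate means with SD.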

[4] = test system: Peritoneal macrophage cell; test: Effect on nitric oxide production in mouse peritoneal macrophages at 50 uM after 48 hrs; assay type: functional
How it was run: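 Supernatants from mouse peritoneal macrophage cultures incubated 48 h with compound. Nitrite measured by a modified Griess method. IFN-gamma at 10 U/ml served as positive control. Triplicate means.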

Leishmania amazonensis [5] = test: Antiamastigote activity against GFP tagged […] amastigote infected mouse peritoneal macrophages; assay type: functional, organism-based
How it was run: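 Mouse peritoneal macrophages (10⁶) infected 4 h at 37 °C with 5 × 10⁶ GFP-expressing L. amazonensis (Josefa) promastigotes, washed, then cultured 72 h with compound in 1% DMSO. Monolayer fluorescence read as parasite growth. Uninfected macrophages set maximum inhibition and untreated infected cells set minimum. IC50 obtained by linear regression.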

C=C(C#N)C(O)c1ccc([N+](=O)[O-])cc1 (stereo unspecified)
Activity (Leishmania amazonensis [1]): 93.9% | Activity (Leishmania amazonensis [2]): 47% | Activity [3]: 41.7% | Activity [4]: 5 µM

C=C(C#N)C(O)c1ccccc1OC (stereo unspecified)
Activity (Leishmania amazonensis [1]): 14.7% | Activity (Leishmania amazonensis [2]): 30% | Activity [3]: 6.1% | Activity [4]: 0.4 µM

C=C(C#N)C(O)c1ccccc1 (stereo unspecified)
Activity (Leishmania amazonensis [1]): 48.1% | Activity (Leishmania amazonensis [2]): 42.2% | Activity [3]: 0% | IC50 (Leishmania amazonensis [5]): 49.3 µM | Activity [4]: -1.6 µM

C=C(C(=O)OC)C(O)c1ccccc1 (stereo unspecified)
Activity (Leishmania amazonensis [1]): 14.4% | Activity (Leishmania amazonensis [2]): 37.6% | Activity [3]: 0% | Activity [4]: -2.1 µM

C=C(C#N)C(O)c1ccc(C(F)(F)F)cc1 (stereo unspecified)
Activity (Leishmania amazonensis [1]): 86% | Activity (Leishmania amazonensis [2]): 62.8% | Activity [3]: 36.3% | Activity [4]: -4 µM

C=C(C#N)C(O)c1ccc2c(c1)OCO2 (stereo unspecified)
Activity (Leishmania amazonensis [1]): 9.1% | Activity (Leishmania amazonensis [2]): 25.5% | Activity [3]: 0% | Activity [4]: -2.1 µM

C=C(C(=O)OC)C(O)c1ccc(F)cc1 (stereo unspecified)
Activity (Leishmania amazonensis [1]): 33.6% | Activity (Leishmania amazonensis [2]): 32.4% | Activity [3]: 0% | Activity [4]: -4.8 µM

C=C(C(=O)OC)C(O)c1ccc(C)cc1 (stereo unspecified)
Activity (Leishmania amazonensis [1]): 28.7% | Activity (Leishmania amazonensis [2]): 32.4% | Activity [3]: 0% | Activity [4]: -3.7 µM

C=C(C#N)C(O)c1ccc(Br)cc1 (stereo unspecified)
Activity (Leishmania amazonensis [1]): 84.3% | Activity (Leishmania amazonensis [2]): 17.5% | Activity [3]: 0% | IC50 (Leishmania amazonensis [5]): 12.5 µM | Activity [4]: 2.5 µM

C=C(C#N)C(OC(C)=O)c1ccc([N+](=O)[O-])cc1 (stereo unspecified)
Activity (Leishmania amazonensis [1]): 21.5% | Activity (Leishmania amazonensis [2]): 59.3% | Activity [3]: 0% | Activity [4]: 0 µM

C=C(C#N)C(O)c1cc(OC)ccc1OC (stereo unspecified)
Activity (Leishmania amazonensis [1]): 35.3% | Activity (Leishmania amazonensis [2]): 22.3% | Activity [3]: 0% | Activity [4]: -4.9 µM

C=C(C(=O)OC)C(O)c1cccnc1 (stereo unspecified)
Activity (Leishmania amazonensis [1]): 8.9% | Activity (Leishmania amazonensis [2]): 39.6% | Activity [3]: 13.2% | Activity [4]: 0.1 µM

C=C(C#N)C(O)c1ccc2ccccc2c1 (stereo unspecified)
Activity (Leishmania amazonensis [1]): 95.6% | Activity (Leishmania amazonensis [2]): 24% | Activity [3]: 26.6% | IC50 (Leishmania amazonensis [5]): 11.2 µM | Activity [4]: -7.1 µM

pentostam
Activity (Leishmania amazonensis [1]): 35.3% | Activity (Leishmania amazonensis [2]): 0% | Activity [4]: 0 µM

C=C(C(=O)OC)C(O)c1ccc(C(F)(F)F)cc1 (stereo unspecified)
Activity (Leishmania amazonensis [1]): 89% | Activity (Leishmania amazonensis [2]): 67.6% | Activity [3]: 36.2% | IC50 (Leishmania amazonensis [5]): 42.8 µM | Activity [4]: -3.5 µM

C=C(C(=O)OC)C(O)c1ccc([N+](=O)[O-])cc1 (stereo unspecified)
Activity (Leishmania amazonensis [1]): 80.6% | Activity (Leishmania amazonensis [2]): 67.3% | Activity [3]: 41.6% | Activity [4]: -3.7 µM

C=C(C#N)C(O)c1ccc(O)c(OC)c1 (stereo unspecified)
Activity (Leishmania amazonensis [1]): 19.7% | Activity (Leishmania amazonensis [2]): 6.6% | Activity [3]: 0% | Activity [4]: -2.3 µM
